Measurements pooled from the literature.
Compare with care: the assays were run in different laboratories.
PADI2: Protein-arginine deiminase type-2 (PADI2, Homo sapiens, UniProt Q9Y2J8)
SMARCA2: SWI/SNF-related matrix-associated actin-dependent regulator of chromatin subfamily A member 2 (SMARCA2, Homo sapiens, UniProt P51531)
Map2k4: Dual specificity mitogen-activated protein kinase kinase 4 (Map2k4, Mus musculus, UniProt P47809)

target	assay	test system	setting	quantity	result	Structure (SMILES)
PADI2	enzyme activity, inhibitor			kinact/KI	162 M⁻¹ s⁻¹	N=C(CCl)NCCC[C@H](NC(=O)c1ccccc1C(=O)O)c1nn[nH]n1
Endoplasmic reticulum aminopeptidase 2 (ERAP2, Homo sapiens, UniProt Q6P179)	enzyme activity, substrate			Km	88 µM	Cc1cc(=O)oc2cc(NC(=O)[C@@H](N)CCCNC(=N)N)ccc12
Nucleosome-remodeling factor subunit BPTF (BPTF, Homo sapiens, UniProt Q12830)	thermal stability, DSF		10 µM	ΔTm	0.8 °C	Cc1cnc(Nc2ccc(OCCN3CCCC3)cc2)nc1Nc1cccc(S(=O)(=O)NC(C)(C)C)c1
SMARCA2	thermal stability, DSF		100 µM	ΔTm	0.48 °C	CCC(/C=C1\CCCn2c1nc(=O)c1c(Cl)cccc12)CC
Vasopressin V2 receptor (AVPR2, Homo sapiens, UniProt P30518)	cAMP, agonist, TR-FRET	CHO-K1		Emax	~100%	NCCCC[C@H](NC(=O)[C@@H]1CCCN1C(=O)[C@@H]1CSSC[C@H](NC(=O)CNC(=O)CNC(=O)CN)C(=O)N[C@@H](Cc2ccc(O)cc2)C(=O)N[C@@H](Cc2ccccc2)C(=O)N[C@@H](CCC(N)=O)C(=O)N[C@@H](CC(N)=O)C(=O)N1)C(=O)NCC(N)=O
SMARCA2	thermal stability, DSF		100 µM	ΔTm	0.14 °C	CCC(/C=C1\CCn2c1nc(=O)c1cc(OC)ccc12)CC
Serine/threonine-protein kinase Nek5 (NEK5, Homo sapiens, UniProt Q6P3R8)	enzyme activity, inhibitor		23.5 nM	remaining activity	97%	Cc1ccc(C(=O)Nc2ccc(CN3CCN(C)CC3)c(C(F)(F)F)c2)cc1C#Cc1cnc2cccnn12
SMARCA2	thermal stability, DSF		100 µM	ΔTm	-2.09 °C	CCC(/C=C1\CCn2c1nc(=O)c1ccc(Cl)cc12)CC
SMARCA2	thermal stability, DSF		10 µM	ΔTm	0.31 °C	C[S+]([O-])c1ccc(-c2nc(-c3ccncc3)c(-c3ccc(F)cc3)[nH]2)cc1 (centres unmarked)
Map2k4	cell-free assay		10 µM	remaining signal	49%	Cc1ccc(NC(=O)c2ccc(C)c(C(F)(F)F)c2)cc1C#Cc1nn(C2CCC(O)CC2)c2ncnc(N)c12 (centres unmarked)
PADI2	enzyme activity, inhibitor			kinact/KI	6.42 M⁻¹ s⁻¹	N=C(CF)NCCC[C@H](NC(=O)c1ccccc1)c1nn[nH]n1
Map2k4	enzyme activity, inhibitor, radiometric		1 µM	remaining activity	63%	Cc1cnc(NC2CCOCC2)nc1-n1cnc(C(=O)NC(CN)c2cc(F)cc(Cl)c2)c1 (centres unmarked)
Map2k4	enzyme activity, inhibitor		10 µM	remaining activity	120%	CCCOc1ccc(OC)c(F)c1C(=O)c1ccc(C(=O)N[C@@H]2CNC[C@H]2NC(=O)c2ccc3[nH]ncc3c2)cc1
SMARCA2	binding, competition with immobilised ligand		1 µM	remaining binding	74%	NS(=O)(=O)c1ccc(Nc2nc(-c3ccc(F)cc3)c3ccccc3n2)cc1
SMARCA2	thermal stability, DSF		100 µM	ΔTm	5.33 °C	CCC(/C=C1\CCn2c1nc(=O)c1c(Cl)cccc12)CC
PADI2	enzyme activity, inhibitor			kinact/KI	17.2 M⁻¹ s⁻¹	N=C(CF)NCCC[C@H](NC(=O)c1ccc(-c2ccccc2)cc1)c1nn[nH]n1
SMARCA2	thermal stability, DSF		100 µM	ΔTm	2.14 °C	O=c1nc2n(c3cccc(Cl)c13)CC/C2=C\c1ccccc1
Melanocortin receptor 3 (MC3R, Homo sapiens, UniProt P41968)	cAMP, agonist	HEK293	3 min	Emax	0%	CC(=O)N[C@H]1CSSC[C@@H](C(=O)N[C@H](Cc2c[nH]c3ccccc23)C(N)=O)NC(=O)[C@H](Cc2ccccc2)NC(=O)[C@H](CCCNC(=N)N)NC1=O
SMARCA2	thermal stability, DSF		100 µM	ΔTm	1.61 °C	CC(C)(C)C/C=C1\CCn2c1nc(=O)c1c(Cl)cccc12
Mitogen-activated protein kinase 4 (MAPK4, Homo sapiens, UniProt P31152)	cell-free assay, inhibitor		20 µM	remaining signal	100%	Nc1ncnc2occ(-c3ccc(NC(=O)Nc4cc(C(F)(F)F)ccc4F)cc3)c12
